Data: ChEMBL document CHEMBL1139898, “Structural effects on the phosphorylation of 3-substituted 1-beta-D-ribofuranosyl-1,2,4-triazoles by human adenosine kinase” (Bioorg Med Chem Lett, 2007)
Activity calls are given as the source filed them. The rule behind the calls is not given here.

What was measured:
[1] = target: Adenosine kinase (Homo sapiens) (UniProt P55263); assay: Specific activity of human adenosine kinase
Method in brief: (§1)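 Aliquots at 0, 1, 2, 4 h quenched with perchloric acid, neutralized, monophosphate resolved by anion-exchange HPLC (ammonium phosphate gradient), UV at λmax; conversion kept <10%, linear.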

[2] = target: Adenosine kinase (Homo sapiens) (UniProt P55263); assay: Activity of human adenosine kinase relative to ribavirin; parameters: concentration or dose not given beside the values; method in brief: as §1
[3] = target: Adenosine kinase (Homo sapiens) (UniProt P55263); assay: Inhibition of human adenosine kinase ribavirin phosphorylation activity
Method in brief: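 Human adenosine kinase (clone 20-1) in Hepes pH 6.0 buffer with KCl, MgCl₂, 1 mM ATP, BSA, deoxycoformycin at 37 °C; 0.1 μM ribavirin initial substrate with test compound at 400 μM; ribavirin monophosphate formation followed by timed aliquots, acid quench and anion-exchange HPLC with UV detection.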

Adenosine kinase (Homo sapiens), sequence (P55263 2-362 limits assumed): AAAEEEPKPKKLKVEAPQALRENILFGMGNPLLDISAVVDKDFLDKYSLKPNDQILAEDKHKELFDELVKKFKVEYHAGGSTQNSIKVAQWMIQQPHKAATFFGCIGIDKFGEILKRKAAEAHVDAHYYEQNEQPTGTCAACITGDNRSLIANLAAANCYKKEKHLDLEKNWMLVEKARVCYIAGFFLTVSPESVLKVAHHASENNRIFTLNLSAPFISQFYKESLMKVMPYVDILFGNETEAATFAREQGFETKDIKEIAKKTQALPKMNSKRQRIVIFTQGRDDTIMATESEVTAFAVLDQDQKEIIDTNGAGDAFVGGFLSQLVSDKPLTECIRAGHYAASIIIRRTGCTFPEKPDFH

Structure (SMILES)	Activity [1] [nmol/mg/h]	Activity [2] [%]	Activity [3]
O=[N+]([O-])c1ncn([C@@H]2O[C@H](CO)[C@@H](O)[C@H]2O)n1	36	18	inactive
C/N=C(/N)c1ncn([C@@H]2O[C@H](CO)[C@@H](O)[C@H]2O)n1	11	5	inactive
CNC(=O)c1ncn([C@@H]2O[C@H](CO)[C@@H](O)[C@H]2O)n1	19	9	inactive
NC(=O)c1ncn([C@@H]2O[C@H](CO)[C@@H](O)[C@H]2O)n1	203	–	–
COC(=N)c1ncn([C@@H]2O[C@H](CO)[C@@H](O)[C@H]2O)n1	< 4	< 2	inactive
CC(=O)c1ncn([C@@H]2O[C@H](CO)[C@@H](O)[C@H]2O)n1	20	10	inactive
O=C(O)c1ncn([C@@H]2O[C@H](CO)[C@@H](O)[C@H]2O)n1	< 4	< 2	inactive
CC(=O)Nc1ncn([C@@H]2O[C@H](CO)[C@@H](O)[C@H]2O)n1	< 4	< 2	inactive
